From ChEMBL document CHEMBL1269005, “Synthesis and biological evaluation of polyenylpyrrole derivatives as anticancer agents acting through caspases-dependent apoptosis” (J Med Chem, 2010)
Active and inactive are the calls of the source. The calls are words filed in the database; no cut-off is given here.

Experiments:
A549 [1] = test: Cytotoxicity against human A549 cells after 48 hrs by alamar blue assay; format: functional, cell-based; details: A549, 48 h
A549 [2] = test: Antitumor activity against human A549 cells xenografted in BALB/c nude mouse assessed as increase in activated caspase-3 protein expression in tumor at 3 mg/kg, sc qd for 5 days by immunohistochemistry; format: functional, organism-based; design: dose 3 mg/kg
How it was run: (§1)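 Female athymic BALB/c nu/nu mice, 6-8 weeks, 18-22 g; 1 × 10^7 A549 cells implanted sc on back. At 80-120 mm3 tumors, randomized (six per group, day 0); daily sc dosing days 0-4 in 20% Tween 80/saline, >1.5 cm from tumor; vehicle controls. Tumor L and W measured to day 21-28; TV = (L × W2)/2, RTV = TVn/TV0. Activated caspase-3 immunohistochemistry on formalin-fixed paraffin tumor sections (day 28 after inoculation).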

[3] = Cytotoxicity against human BEAS2B cells uo to 80 uM after 48 hrs by alamar blue assay; format: cell-based; details: beas-2b
How it was run: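 Beas-2b cells seeded at 5000/well in RPMI 1640 + 10% FBS, 24 h at 37 °C, 5% CO2; then treated 0-80 μM in triplicate per concentration, 0.1% DMSO final, 48 h. Viability read by Alamar Blue per manufacturer's protocol; mean ± SE of three separate experiments.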

Mus musculus [4] = test: Toxicity in human A549 cells xenografted BALB/c nude mouse assessed as histological changes in kidney at 3 mg/kg, sc qd for 5 days; format: organism-based; design: dose 3 mg/kg, route subcutaneous; details: in vivo, 120 h
How it was run: (§2)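 Xenograft setting: female athymic BALB/c nu/nu mice bearing sc A549 tumors (80-120 mm3 at day 0), six per group, daily sc dosing days 0-4 in 20% Tween 80 in saline; vehicle controls. Body weight recorded three times weekly up to days 21-28. Brain, liver and kidney fixed in 4% formalin, paraffin-embedded and sectioned for histology.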

A549 [5] = test: Cell cycle arrest in human A549 cells assessed as accumulation at sub-G1 phase after 48 hrs using propidium iodide staining by flow cytometry; format: functional, cell-based
How it was run: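 A549 cells treated 0-5 μM (0.31-5 μM) or 0.1% DMSO vehicle for 48 h. 5 × 10^5 cells fixed in 70% ethanol on ice ≥2 h, stained with RNase (200 μg/mL) and PI (10 μg/mL) 30 min at room temperature; sub-G1 fraction by flow cytometry, ≥10 000 cells per sample; mean ± SE of three experiments.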

A549 [6] = test: Induction of apoptosis in human A549 cells assessed as cleavage of caspase-8 at 5 uM after 36 hrs by Western blotting; format: functional, cell-based
A549 [7] = test: Induction of apoptosis in human A549 cells assessed as blockade of sub-G1 phase increase at 5 uM after 36 hrs using propidium iodide staining by flow cytometry in presence of N-acetyl-cysteine; format: functional, cell-based
How it was run: (§3)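 Ethanol-fixed cells stained with RNase (200 μg/mL) and PI (10 μg/mL) 30 min; sub-G1 population by flow cytometry on ≥10 000 cells; mean ± SE of three experiments.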

A549 [8] = test: Induction of apoptosis in human A549 cells assessed as increase of Bax protein level at 5 uM after 36 hrs by Western blotting; format: functional, cell-based
How it was run: (§4)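 A549 cells exposed 0-10 μM or 0.1% DMSO for 36 h; lysed in SDS sample buffer, boiled, SDS-PAGE, PVDF transfer, blocked in 5% milk PBST, primary antibody overnight, HRP secondary with chemiluminescence. Probed for pro-caspase 3, pro-caspase 9, PARP, Bcl-2, Bax, Bak, actin. One of three repeats shown.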

Mus musculus [9] = test: Toxicity in human A549 cells xenografted BALB/c nude mouse assessed as histological changes in liver at 3 mg/kg, sc qd for 5 days; format: organism-based; design: dose 3 mg/kg, route subcutaneous; details: in vivo, 120 h; how it was run: as §2
A549 [10] = test: Induction of apoptosis in human A549 cells assessed as reduction of Bcl-2 protein level at 5 uM after 36 hrs by Western blotting; format: functional, cell-based; how it was run: as §4
A549 [11] = test: Antitumor activity against human A549 cells xenografted in BALB/c nude mouse assessed as inhibition of tumor growth at 3 mg/kg, sc qd for 5 days; format: functional, organism-based; design: dose 3 mg/kg; how it was run: as §1
A549 [12] = test: Induction of apoptosis in human A549 cells assessed as loss of mitochondria membrane potential at 5 uM after up to 48 hrs using 3,3'-diethyloxacarbocyanine iodide staining by flow cytometry; format: functional, cell-based
How it was run: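 A549 cells treated with 5 μM or 0.1% DMSO for indicated times; 5 × 10^5 cells stained with 50 nM DiOC2(3), 15 min, 37 °C, dark, washed in cold PBS. Flow cytometry, excitation 488 nm, emission 525 nm (FL-1); low-uptake cells scored as mitochondrial damage against untreated controls. One of three repeats shown.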

Mus musculus [13] = test: Toxicity in human A549 cells xenografted BALB/c nude mouse assessed as change in body weight at 3 mg/kg, sc qd for 5 days; format: organism-based; design: dose 3 mg/kg, route subcutaneous; details: in vivo, 120 h; how it was run: as §2
A549 [14] = test: Induction of apoptosis in human A549 cells assessed as blockade of sub-G1 phase increase at 5 uM after 36 hrs using propidium iodide staining by flow cytometry in presence of 4,4'-diisothiocyano- 2,2'-stilbenedisulfonic acid; format: functional, cell-based; how it was run: as §3
Mus musculus [15] = test: Toxicity in human A549 cells xenografted BALB/c nude mouse assessed as histological changes in brain at 3 mg/kg, sc qd for 5 days; format: organism-based; design: dose 3 mg/kg, route subcutaneous; details: in vivo, 120 h; how it was run: as §2
A549 [16] = test: Induction of apoptosis in human A549 cells assessed as blockade of sub-G1 phase increase at 5 uM after 36 hrs using propidium iodide staining by flow cytometry in presence of Z-VAD-fmk; format: functional, cell-based; how it was run: as §3
A549 [17] = test: Induction of apoptosis in human A549 cells assessed as decrease of procaspase-9 level after 36 hrs by Western blotting; format: functional, cell-based; how it was run: as §4
A549 [18] = test: Induction of apoptosis in human A549 cells assessed as increase of p53 protein level at 5 uM after 2 hrs by Western blotting; format: functional, cell-based
How it was run: (§5)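 A549 cells given 5 μM or 0.1% DMSO for 0-16 h; SDS lysates run on SDS-PAGE, transferred to PVDF, blocked in 5% milk PBST, primary antibody overnight, HRP secondary and chemiluminescence. p53, p21 and actin probed; one of three repeats shown.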

A549 [19] = test: Induction of apoptosis in human A549 cells assessed as increase of Bak protein level at 5 uM after 36 hrs by Western blotting; format: functional, cell-based; how it was run: as §4
A549 [20] = test: Induction of apoptosis in human A549 cells assessed as increase of p53 protein level at 5 uM after 8 hrs by Western blotting; format: functional, cell-based; how it was run: as §5
A549 [21] = test: Induction of apoptosis in human A549 cells assessed as loss of mitochondrial cytochrome c at 5 uM after up to 48 hrs by Western blotting; format: functional, cell-based
How it was run: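 A549 cells treated 5 μM or 0.1% DMSO for 36 or 48 h. Cells homogenized in sucrose/HEPES buffer A on ice, then spun at 750g twice and 10000g for 60 min at 4 °C; pellet taken as mitochondrial fraction, supernatant as cytosolic. Cytochrome c in each fraction by Western blot. One of three repeats shown.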

A549 [22] = test: Induction of apoptosis in human A549 cells assessed as cleavage of PARP at 5 uM after 36 hrs by Western blotting; format: functional, cell-based
A549 [23] = test: Induction of apoptosis in human A549 cells assessed as increase in DNA breaks at 5 uM after 24 hrs by flow cytometry based TUNEL assay; format: functional
How it was run: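 A549 cells exposed to 5 μM for various times. 5 × 10^5 cells fixed in 1% paraformaldehyde and 70% ethanol, TdT reaction with DIG-dUTP 30 min at 37 °C, anti-DIG-fluorescein 30 min in the dark, then PI (5 μg/mL) plus RNase A (100 μg/mL) 30 min; fluorescence by flow cytometry. One of three repeats shown.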

A549 [24] = test: Induction of apoptosis in human A549 cells assessed as decrease of procaspase-3 level after 36 hrs by Western blotting; format: functional, cell-based; how it was run: as §4
A549 [25] = test: Induction of autophagy in human A549 cells assessed as acridine orange stain incorporation at 5 uM after 24 hrs by fluorescence microscopic analysis; format: functional, cell-based

C/C=C/C=C/C=C/C=C/c1cc(OC)c(C)c(=O)o1
IC50 (A549 [1]): > 20 µM

COc1cc(/C(C)=C/C=C/C=C/C=C/c2[nH]ccc2Cl)oc(=O)c1C
IC50 (A549 [1]): 5.2 µM

O=c1cc(O)cc(/C=C/C=C/C=C/C=C/c2[nH]ccc2Cl)o1
IC50 (A549 [1]): > 20 µM

COc1cc(/C=C/C=C/C=C/C=C/c2ccccc2Cl)oc(=O)c1C
IC50 (A549 [1]): > 20 µM

COc1cc(/C=C/C=C/C=C/C=C/c2sccc2Cl)oc(=O)c1
IC50 (A549 [1]): > 20 µM

COc1cc(/C=C/C=C/C=C/C=C/c2cccc(Cl)c2)oc(=O)c1C
IC50 (A549 [1]): > 20 µM

COc1cc(/C=C/C=C/C=C/C=C/c2[nH]ccc2Cl)oc(=O)c1C [AUXARCONJUGATIN A]
IC50 (A549 [1]): 1.2 µM

Cc1c(O)cc(/C=C/C=C/C=C/C=C/c2[nH]ccc2Cl)oc1=O
IC50 (A549 [1]): > 20 µM

CC\C(=C/C=C/C=C/C=C/c1[nH]ccc1Cl)c1cc(OC)c(C)c(=O)o1
IC50 (A549 [1]): 5.6 µM

CCCCc1c(OC)cc(/C(C)=C/C=C/C=C/C=C/c2[nH]ccc2Cl)oc1=O
Activity (A549 [2]): Active | Activity [3]: Non-toxic | Activity (Mus musculus [4]): Non-toxic | IC50 (A549 [1]): 0.01 µM | Activity (A549 [5]): Dose-dependent effect | Activity (A549 [6]): inactive | Activity (A549 [7]): inactive | Activity (A549 [8]): inactive | Activity (Mus musculus [9]): Non-toxic | Activity (A549 [10]): Active | Activity (A549 [11]): Active | Activity (A549 [12]): Active | Activity (Mus musculus [13]): Non-toxic | Activity (A549 [14]): inactive | Activity (Mus musculus [15]): Non-toxic | Activity (A549 [16]): Active | Activity (A549 [17]): Dose-dependent effect | Activity (A549 [18]): Active | Activity (A549 [19]): Active | Activity (A549 [20]): Active | Activity (A549 [21]): Active | Activity (A549 [22]): Active | Activity (A549 [23]): 47% | Activity (A549 [24]): Dose-dependent effect | Activity (A549 [25]): inactive

COc1cc(/C=C/C=C/C=C/C=C/c2sccc2Cl)oc(=O)c1C
IC50 (A549 [1]): > 20 µM

COc1cc(/C=C/C=C/C=C/C=C/c2c(Cl)ccn2S(C)(=O)=O)oc(=O)c1C
IC50 (A549 [1]): > 20 µM

CCCCc1c(OC)cc(/C=C/C=C/C=C/C=C/c2[nH]ccc2Cl)oc1=O
IC50 (A549 [1]): 5 µM

COc1cc(/C(C)=C/C=C/C=C/C=C/c2[nH]ccc2Cl)oc(=O)c1
IC50 (A549 [1]): 2.5 µM

COc1cc(/C=C/C=C/C=C/C=C/c2[nH]ccc2Cl)oc(=O)c1 [AUXARCONJUGATIN B]
Activity [3]: Non-toxic | IC50 (A549 [1]): 0.6 µM | Activity (A549 [5]): Dose-dependent effect | Activity (A549 [6]): inactive | Activity (A549 [7]): inactive | Activity (A549 [8]): inactive | Activity (A549 [10]): Active | Activity (A549 [12]): Active | Activity (A549 [14]): inactive | Activity (A549 [16]): Active | Activity (A549 [17]): Dose-dependent effect | Activity (A549 [19]): Active | Activity (A549 [21]): Active | Activity (A549 [22]): Active | Activity (A549 [23]): 42% | Activity (A549 [24]): Dose-dependent effect | Activity (A549 [25]): inactive
